The values that follow come from ChEMBL document CHEMBL4311938, “Sirtuin inhibition and anti-cancer activities of ethyl 2-benzimidazole-5-carboxylate derivatives” (Medchemcomm, 2019).

Molecules are shown by their SMILES. Active and inactive are the calls of the source. The rule behind the calls is not given here.

For assay [1], the target named is T1, NAD-dependent protein deacetylase sirtuin-1 (Homo sapiens, UniProt Q96EB6).
T1 sequence (Q96EB6 whole entry): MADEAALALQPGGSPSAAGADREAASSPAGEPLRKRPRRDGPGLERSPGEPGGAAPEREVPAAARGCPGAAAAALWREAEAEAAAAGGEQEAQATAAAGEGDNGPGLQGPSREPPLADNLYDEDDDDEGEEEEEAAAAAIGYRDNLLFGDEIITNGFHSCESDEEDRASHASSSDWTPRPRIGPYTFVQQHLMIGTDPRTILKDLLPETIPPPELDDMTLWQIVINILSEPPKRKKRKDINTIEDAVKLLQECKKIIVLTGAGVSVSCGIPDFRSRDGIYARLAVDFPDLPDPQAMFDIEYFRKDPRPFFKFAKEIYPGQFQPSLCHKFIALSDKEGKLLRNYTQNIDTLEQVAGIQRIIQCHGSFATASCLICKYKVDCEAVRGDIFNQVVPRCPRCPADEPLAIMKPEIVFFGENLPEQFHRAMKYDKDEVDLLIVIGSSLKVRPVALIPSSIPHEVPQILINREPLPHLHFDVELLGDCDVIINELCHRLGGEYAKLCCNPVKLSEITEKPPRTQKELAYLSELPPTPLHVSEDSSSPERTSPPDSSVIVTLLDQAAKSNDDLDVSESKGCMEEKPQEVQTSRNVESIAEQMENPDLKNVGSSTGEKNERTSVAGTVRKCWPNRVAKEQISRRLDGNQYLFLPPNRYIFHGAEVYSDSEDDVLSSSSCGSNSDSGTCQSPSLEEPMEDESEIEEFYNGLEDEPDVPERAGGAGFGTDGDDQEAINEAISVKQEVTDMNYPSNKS
As to the kind of experiment: Inhibition of human recombinant SIRT1 using p53 (379 to 382 residues) conjugated to AMC as substrate incubated for 45 mins in presence of NAD+ by fluorescence assay.

Assay [2] concerns the target T2, NAD-dependent protein deacetylase sirtuin-2 (Homo sapiens, UniProt Q8IXJ6).
T2 sequence (Q8IXJ6 whole entry): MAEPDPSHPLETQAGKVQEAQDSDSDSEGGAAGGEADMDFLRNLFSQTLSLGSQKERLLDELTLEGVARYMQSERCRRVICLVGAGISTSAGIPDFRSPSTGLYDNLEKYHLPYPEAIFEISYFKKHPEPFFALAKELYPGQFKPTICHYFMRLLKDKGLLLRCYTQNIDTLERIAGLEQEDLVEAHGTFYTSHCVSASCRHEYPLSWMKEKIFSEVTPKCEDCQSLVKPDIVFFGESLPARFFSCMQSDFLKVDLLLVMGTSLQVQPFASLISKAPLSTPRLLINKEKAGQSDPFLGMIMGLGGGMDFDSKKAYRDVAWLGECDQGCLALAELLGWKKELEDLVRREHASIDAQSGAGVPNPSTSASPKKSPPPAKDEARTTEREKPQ
In words: Inhibition of human recombinant SIRT2 using p53 (317 to 320 residues) conjugated to AMC as substrate incubated for 45 mins in presence of NAD+ by fluorescence assay.

Assay [3] has as its target T3, NAD-dependent protein deacetylase sirtuin-3, mitochondrial (Homo sapiens, UniProt Q9NTG7).
T3 sequence (Q9NTG7 whole entry): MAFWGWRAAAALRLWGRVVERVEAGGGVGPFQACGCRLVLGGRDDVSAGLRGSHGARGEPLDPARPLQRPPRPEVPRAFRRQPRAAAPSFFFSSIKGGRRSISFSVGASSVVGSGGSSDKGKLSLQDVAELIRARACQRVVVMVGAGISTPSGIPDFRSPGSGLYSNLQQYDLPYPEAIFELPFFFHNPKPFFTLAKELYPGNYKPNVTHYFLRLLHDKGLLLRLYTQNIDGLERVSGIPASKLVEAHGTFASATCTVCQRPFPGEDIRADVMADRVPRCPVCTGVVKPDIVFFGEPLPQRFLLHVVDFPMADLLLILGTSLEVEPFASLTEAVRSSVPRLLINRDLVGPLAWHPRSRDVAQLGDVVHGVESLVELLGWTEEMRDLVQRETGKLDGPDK
As to the kind of experiment: Inhibition of human recombinant SIRT3 using p53 (317 to 320 residues) conjugated to AMC as substrate incubated for 45 mins in presence of NAD+ by fluorescence assay.

Assay [4] has as its target T4, NAD-dependent protein deacetylase sirtuin-2 (Homo sapiens) (UniProt Q8IXJ6).
T4 sequence (whole entry): T2 sequence (Q8IXJ6 whole entry)
As to the kind of experiment: Inhibition of SIRT2 in human H103 cells assessed as increase in acetylated alpha tubulin level at 5.83 uM after 72 hrs by Western blot analysis. The class given is cell-based. The gist of the method:
(§1)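 H103 cells were seeded at 5 × 10^5 per well and treated either for 24 h or for 72 h. Lysates were run on SDS-PAGE and blotted to PVDF. Blocking in 5% skimmed milk with primary antibody was done overnight at 4 °C. HRP secondaries were anti-mouse 1:5000 and anti-rabbit 1:1000, 1 h at room temperature, with ECL detection. Acetylated protein was normalized to actin, then to total protein, then to untreated cells. Two independent experiments were run.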
(Immunoblotting shows a protein as a band on a membrane.)

In assay [5] the target is T5, NAD-dependent protein deacetylase sirtuin-1 (Homo sapiens) (UniProt Q96EB6).
T5 sequence (whole entry): T1 sequence (Q96EB6 whole entry)
In words: Inhibition of SIRT1 in human H103 cells assessed as increase in acetylated p53 level at 5.83 uM after 72 hrs by Western blot analysis. It is filed as cell-based. A digest of the protocol:
as §1

In assay [6] the target is T5, NAD-dependent protein deacetylase sirtuin-1 (Homo sapiens). In words: Inhibition of SIRT1 in human H103 cells assessed as increase in acetylated p53 level at 32 uM after 24 hrs by Western blot analysis. The class given is cell-based. A digest of the protocol: as §1
In assay [7] the target is T6, NAD-dependent protein deacetylase sirtuin-3, mitochondrial (Homo sapiens) (UniProt Q9NTG7).
T6 sequence (whole entry): T3 sequence (Q9NTG7 whole entry)
In words: Inhibition of SIRT3 in human H103 cells assessed as growth inhibition after 72 hrs by MTT assay. It is filed as cell-based. The gist of the method: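 H103 cells (ECACC) were seeded at 5 × 10^3 per well and treated for 72 h with final DMSO below 1%. Viability was read by MTT: 4 h at 37 °C in 5% CO2, formazan dissolved in DMSO, absorbance at 570 nm. Proliferation was expressed as the ratio of treated to control absorbance. Experiments were run in triplicate. GI50 was determined.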
(In general: Tetrazolium dyes change colour on reduction, which living cells bring about.)

The subject of assay [8] is H103. As to the kind of experiment: Cell cycle arrest in human H103 cells assessed as accumulation at G1 phase after 24 hrs by RNase/7-AAD staining based flow cytometry analysis (reference value: 38.8 %). The class given is functional. The gist of the method:
(§2)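 H103 oral squamous carcinoma cells (ECACC) were seeded at 5 × 10^5 per well, left to adhere overnight and then treated for 24 h. Cells were trypsinized, washed in PBS and fixed in ice-cold 70% ethanol for 30 min at 4 °C. They were stained with RNase plus 7-AAD in staining buffer, and DNA content was read by imaging flow cytometry at 488 nm. G1 = 2N, G2/M = 4N.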
In general terms: In flow cytometry, cells or beads pass a laser one at a time.

The subject of assay [9] is H103. As to the kind of experiment: Cell cycle arrest in human H103 cells assessed as accumulation at S phase after 24 hrs by RNase/7-AAD staining based flow cytometry analysis (reference value: 18 %). It is filed as functional. The gist of the method:
as §2

The subject of assay [10] is H103. As to the kind of experiment: Cell cycle arrest in human H103 cells assessed as accumulation at G2/M phase after 24 hrs by RNase/7-AAD staining based flow cytometry analysis (reference value: 36.5 %). It is filed as functional. A digest of the protocol: as §2
In assay [11] the test system is H103. In words: Induction of apoptosis in human H103 cells assessed as viable cells after 24 hrs by AnnexinV-FLTC/propidium iodide staining based flow cytometry (reference value: 29.4 %). The class given is functional.
In assay [12] the test system is H103. As to the kind of experiment: Induction of apoptosis in human H103 cells assessed as early apoptotic cells after 24 hrs by AnnexinV-FLTC/propidium iodide staining based flow cytometry (reference value: 0.01 %). The class given is functional.
Assay [13] relates to H103. In words: Induction of apoptosis in human H103 cells assessed as late apoptotic cells after 24 hrs by AnnexinV-FLTC/propidium iodide staining based flow cytometry (reference value: 1.32 %). It is filed as functional.
For assay [14], the system named is H103. As to the kind of experiment: Induction of apoptosis in human H103 cells assessed as necrotic cells after 24 hrs by AnnexinV-FLTC/propidium iodide staining based flow cytometry (reference value: 7.49 %). The class given is functional.

Take `CCOC(=O)c1ccc2[nH]c(-c3ccc4c(c3)OCO4)nc2c1`: the half-maximal inhibitory concentration (IC50) (as a rule, the point on the concentration scale where inhibition reaches its midpoint) in assay [1] turned out to be 7.7 µM; in assay [2], 5.6 µM; in assay [3], 9.8 µM. Also, the inhibition result in assay [4] was “Active”. Besides, the inhibition result in assay [5] and in assay [6] was “inactive” throughout. Moreover, the GI50 (in general, the concentration giving 50% growth inhibition) in [7] stood at 5.83 µM. Also, the Activity in assay [8] came to 8.1%; in assay [9] it was 20.3%; in assay [10], 43.2%; in [11] it was 90.6%; in assay [12], 0.04%; in assay [13] it was 7.82%. The Activity in [14] stood at 11.3%.
Turning to `CCOC(=O)c1ccc2[nH]c(-c3ccc(Cl)cc3)nc2c1`, the concentration for half-maximal inhibition (IC50) in assay [1] came to 33.6 µM; in [2], 30.5 µM.
With `CCOC(=O)c1ccc2[nH]c(-c3ccc(OC(F)(F)F)cc3)nc2c1`, the IC50 in assay [1], in [2] and in assay [3] was over 50 µM each time.
For the compound `CCOC(=O)c1ccc2[nH]c(-c3ccc(Br)cc3)nc2c1`, the values for the IC50 in assay [1], in assay [2] and in assay [3] were over 50 µM, 45.8 µM and over 50 µM, respectively.
Regarding `CCOC(=O)c1ccc2[nH]c(-c3ccc(C(F)(F)F)cc3)nc2c1`, the half-inhibitory concentration (IC50) in assay [1], in assay [2] and in [3] was over 50 µM throughout.
